T cruzi repl: blocks replication of Trypanosoma cruzi. AID 1885. inhibition, % (no concentration beside the values). actives 1.4% (n = 300,000). T. cruzi beta-gal in NIH3T3, luminescence, 90 h;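 active = mean inhibition across valid replicates above about 55%, limit read from the data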;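 note: signal also drops with host cell toxicity which is not excluded here; 0% = plate median of DMSO wells and 100% = zero luminescence signal; higher percent means less beta-gal luminescence so fewer parasites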
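Assay system: NIH/3T3 fibroblasts plus reporter T. cruzi. Amount: NIH/3T3 cells, 5,000 per well. Buffer or medium: DMEM, 2% fetal bovine serum. Doses: compound pinned at 50 nL/well, DMSO. Schedule: ≥90 h infection period, 3 h prior cell attachment. Signal: luminescent β-galactosidase signal after 60 min lysis. Read-out: parasite load inhibition, %.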
Beta apoptosis: beta cell apoptosis inhibition; INS-1E cytokine-induced death, ATP luminescence, 48 h; percent of positive-control rescue, neutral wells zero; protection from apoptosis, % (concentration not given with the values); actives 0.8% (n = 300,000); AID 435005;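 active = Every replicate reaches about 75%, or at least half do and their mean reaches it too, limit read from the data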;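 note: 0% = cytokine-treated negative control wells and 100% = positive control rescue; higher means more ATP so stronger rescue from cytokine killing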
CHOP UPR activ: activators of apoptotic arm of unfolded protein response (CHOP); AID 449763; actives 0.34% (n = 330,000); CHO-CHOP luciferase reporter, UPR activation, luminescence; percent of tunicamycin response over DMSO baseline; activation, % at 10 µM;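 active = at 10 µM dose, activation of 40% or more, normalized to positive control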;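 note: 100% = tunicamycin at 10 µg/mL and 0% = DMSO alone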
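Material: CHO-CHOP cells, stable luciferase reporter of PERK-eIF2a-CHOP signalling; quantity: 500 reporter cells seeded per well; buffer or medium: F12 medium containing 10% fetal bovine serum; compound: one dose, 10 µM in 0.5% DMSO; incubation: 6 h compound treatment, 37 °C; measured by: Steady-Glo luciferase luminescence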
Mdm2-MdmX inh: disrupts the human Mdm2-MdmX interaction; inhibition, % at 8 µM; SaOS-2 split-luciferase Mdm2/MdmX complementation, luminescence; actives 3% (n = 330,000); O15151+Q00987;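 active = inhibition of at least 50% at 8 µM in the primary screen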
CSC inhib: blocks cancer stem cells. cancer stem cell-like cells viability, luminescence. inhibition, % at 7.5 µM. actives 1.1% (n = 300,000); in the data active = inhibition above about 75%; tested in HMLE shEcad cells
XBP1 UPR activ: activators of adaptive arm of unfolded protein response (XBP1); CHO-XBP1 luciferase reporter, IRE1-XBP1 UPR activation, luminescence; percent of tunicamycin response, DMSO as zero; activation, % at 20 µM; AID 463104; actives 0.33% (n = 330,000);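 active = versus positive control, 20 µM dose yields 30% or more activation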;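 note: 100% = tunicamycin at 10 µg/mL and 0% = DMSO only wells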
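assay system = CHO-XBP1 luciferase reporter cells | amount = 1000 cells/well | buffer or medium = F12 plus 10% FBS | compound dosing = single point, 20 µM final compound, 1% DMSO | incubation = 16-18 h cell attachment at 37 °C, then 6 h compound exposure | detection = Steady-Glo luminescence read | controls = tunicamycin 10 µg/mL and vehicle-only wells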
Starred values were filed as active, the others as inactive; . = no result shown. Most compounds without a hit are left out; they make up all but 5% or so of the library.

SMILES	T cruzi repl	Beta apoptosis	CHOP UPR activ	Mdm2-MdmX inh	CSC inhib	XBP1 UPR activ
Cc1c(NS(=O)(=O)c2ccc3c(c2)CCN3C(=O)C2CC2)c(=O)n(-c2ccccc2)n1C	-24.6	-0.9	-1.0	16.2	-2.2	0.9
CCn1c(C)cc(O)c(C(=O)Nc2cccc(Cl)c2)c1=O	-13.3	3.0	7.4	34.1	-4.0	3.0
S=C(NCCC(c1ccccc1)c1ccccc1)Nc1cccc(Cl)c1	44.5	-0.7	-0.4	-2.9	122.5*	-2.7
N#Cc1ccsc1NC(=O)C1CC(=O)N(Cc2ccccc2)C1 (centres undefined)	-1.3	0.7	-0.2	7.1	-13.1	-2.8
CCOC(=O)COc1ccccc1/C=C\[N+](=O)[O-]	9.3	106.4*	.	.	-4.0	.
CC(C)N(CCNCC(O)COc1ccc(C(C)(C)c2ccccc2)cc1)C(C)C (centres undefined)	45.0	-4.6	1.8	19.6	-0.2	-3.4
COc1ccc2o/c(=N\O)c(C(=O)Nc3ccccc3OC)cc2c1	-12.7	7.5	5.1	38.6	-5.5	2.3
CCOCCCNc1ncnc2c1[nH]c1ccccc12	9.4	78.3*	1.3	25.4	-5.2	4.2
CC(=O)c1cnc(N(C)C)s1	2.8	-4.2	-0.1	11.1	-6.6	-0.1
CC(C)c1ccc(OC(=O)c2ccc3c(=O)n4c(nc3c2)CCC4)cc1	-6.5	.	6.0	-1.0	-5.7	1.6
Cc1ccccc1C(=O)N1CCC(C(=O)NC2CCCC2)CC1	-3.7	-4.7	1.6	-19.3	-10.6	-0.5
CCc1ccc(CN(Cc2cccnc2)C(=O)/C=C/c2ccc(OC)cc2)cc1	63.6*	22.6	0.4	18.9	0.7	-3.5
COC(=O)Cn1c(=O)n(CCc2ccccc2)c(=O)c2c3c(sc21)CCCC3	45.8	-0.3	-1.5	11.2	-1.3	-1.8
CCC(=O)Nc1nc2ccc([N+](=O)[O-])cc2s1	62.5*	5.9	5.4	27.3	.	-1.5
CN(C)CCN(C(=O)c1ccc(N2C(=O)CCC2=O)cc1)c1nc2cc3c(cc2s1)OCO3	56.7*	0.6	0.1	-40.3	7.8	0.2
CCCCC(=O)Nc1cccc(NC(=O)c2ccccc2Br)c1	10.2	5.6	-1.2	4.9	5.9	-0.3
COc1ccc(CN2CCNC(=O)C2CC(=O)NCc2cnn(C)c2)cc1OC (centres undefined)	-0.3	-5.7	-1.0	2.1	-5.9	-1.7
NNc1nc(-c2ccccc2)cc(-c2ccccc2)n1	3.9	37.2	-0.5	44.8	80.1*	-1.8
COc1ccc(Cc2noc(CN3CCN(C4CCc5ccccc5C4)CC3)n2)cc1OC (centres undefined)	57.2*	.	-0.3	5.6	-0.8	-3.4
CC(C)c1ccc(NC(=O)CSc2n[nH]c(=O)n2C2CC2)cc1	-3.8	4.5	-0.7	3.5	13.8	-3.0
COc1ccc(/C=C/c2c(-c3ccc(OC)cc3)oc3ccc(-c4ccc(OC)cc4)cc23)cc1	-13.9	1.6	-1.9	-3.0	10.1	0.4
Cc1nc(N2CCCCC2C)c2c(C)c(C(=O)Nc3cccc(C(F)(F)F)c3)sc2n1 (centres undefined)	50.7	14.0	1.1	43.2	.	4.2
COc1ccccc1NS(=O)(=O)c1cc(NC(=O)Nc2ccc(Cl)cc2Cl)ccc1N1CCCCC1	59.4*	39.8	7.9	42.0	37.5	-1.3
C[C@H](CO)N1C[C@H](C)[C@H](CN(C)Cc2ccccc2)Oc2c(NC(=O)Nc3ccc(F)cc3)cccc2C1=O	.	25.3	13.1	17.1	-5.9	-0.6
COCCN(C(=O)COC(=O)C1CCC(C(C)(C)C)CC1)c1c(N)n(Cc2ccccc2)c(=O)[nH]c1=O (centres undefined)	7.8	106.3*	-1.4	26.0	-4.0	-1.9
SMILES	T cruzi repl	Beta apoptosis	CHOP UPR activ	Mdm2-MdmX inh	CSC inhib	XBP1 UPR activ
O=C(Nc1ccc(Cl)cc1)N(Cc1cccnc1)Cc1ccco1	60.9*	-1.3	-0.7	-5.5	1.9	-1.0
COc1ccc(-n2c(SCc3ccc([N+](=O)[O-])cc3)nnc2-c2ccc(C)cc2)cc1	69.7*	9.4	-1.4	-2.6	14.1	-1.9
COc1ccc(N(CC(=O)NN=C2CCN(C)CC2)S(=O)(=O)c2ccccc2)c(OC)c1	-2.1	-3.5	1.1	-8.1	-7.0	-2.5
CCN(CC)CCNC(=O)c1cn(-c2ccccc2)nc1-c1cccs1	16.6	-1.1	-1.9	2.2	0.1	-0.3
O=C(NC1CC2CCCC(C1)N2Cc1ccccc1)c1ccc([N+](=O)[O-])cc1 (centres undefined)	4.4	-2.5	0.9	-20.1	-11.1	-4.7
CCN(CC)CCNc1ccc(CO)c2sc3ccccc3c(=O)c12	64.0*	39.8	-1.1	47.5	31.7	-6.2
Cc1ccc(NC(=S)N(CCCN2CCOCC2)Cc2cccnc2)cc1C	68.4*	-9.3	-0.2	0.4	-13.9	-1.6
Cc1ccc2[nH]c(=O)c(C(c3nnnn3C(C)(C)C)N(Cc3ccco3)CC3CCCO3)cc2c1 (centres undefined)	59.8*	1.3	-1.1	18.5	-2.9	2.4
CCOC(=O)C1=C(N)Oc2cc(O)ccc2C1c1ccc([N+](=O)[O-])cc1 (centres undefined)	57.1*	-4.0	0.4	19.6	-13.7	-2.2
CN1CCN(C(=O)c2cc3c(n(-c4ccccc4)c2=O)CC(C)(C)CC3=O)CC1	0.2	-2.4	-2.2	-1.2	-4.9	-1.4
Cc1ccc(S(=O)(=O)N2CCCN(C(=O)CNC(=O)c3cccc(C)c3)CC2)cc1	.	-1.2	0.1	-22.0	-23.3	-5.2
NC[C@H](Cc1ccccc1)NCCCCC1CCCCC1	.	-2.0	-1.0	-14.4	0.8	7.2
Cc1ccc2nc(N(CCN(C)C)C(=O)c3ccc4c(c3)OCCO4)sc2c1	71.7*	-5.2	1.1	7.5	-4.1	0.4
O=C(Nc1nc(-c2cc(F)ccc2F)cs1)c1ccccn1	-15.7	11.2	4.3	41.7	42.7	1.5
NNC(=O)c1n[nH]c(=O)c2ccccc12	-7.2	-0.8	-1.0	-7.4	-2.2	-0.5
CCCc1c(C(=O)Nc2ccc(C(F)(F)F)cc2)cnn1-c1ccccc1	19.6	18.6	0.3	16.4	26.1	-2.4
CSc1cccc(CN2CCN(Cc3ccc(F)c(F)c3)C(CCO)C2)c1 (centres undefined)	21.2	.	1.3	29.4	-0.8	-3.2
Cc1ccc(NC(=O)c2cc(NC(=O)c3ccco3)ccc2N2CCOCC2)cc1	20.7	2.9	-1.0	14.6	-3.3	-0.6
